Source: ChEMBL document CHEMBL2040806, “Synthesis and biological evaluation of analogs of the marine alkaloids granulatimide and isogranulatimide” (Eur J Med Chem, 2012)
Activity calls are given as the source filed them. The calls are words filed in the database; no cut-off is given here.

System: not listed separately
Experiment: Cytotoxicity against human OE21 cells after 72 hrs by MTT assay
Type: functional, cell-based
Conditions: OE21, 72 h

`O=C1NC(=O)c2c1c1c3cc(O)ccc3[nH]c1c1cccn21` and `Cc1ccc2[nH]c3c(c4c(n5cccc35)C(=O)NC4=O)c2c1` cannot be ordered by IC50: greater than 100 µM for the first, greater than 100 µM for the second.

Compared with `COc1ccc2[nH]c3c(c4c(n5cccc35)C(=O)NC4=O)c2c1`, `O=C1NC(=O)c2c1c1c3ccccc3[nH]c1c1cccn21` is 2-fold higher in IC50: 37 µM for the first, 75 µM for the second.

Going from `O=C1NC(=O)c2c1c1c3ccccc3[nH]c1n1nccc21` to `COc1ccc2[nH]c(-c3ccc[nH]3)c(C3CC(=O)NC3=O)c2c1` (stereo not drawn), the IC50 rises from 2 µM to 53 µM (26-fold). The first is the more potent here.

System: HCT-116
Experiment: Cell cycle arrest in p53 double-mutant human HCT116 cells assessed as mitotic index after 24 hrs by flow cytometric analysis
Type: functional
Design: concentration or dose not given beside the values
Conditions: not given
Method in brief: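 HCT116 p53-/- cells pretreated with etoposide for 1 h, then released into drug-free medium with or without inhibitor for 23 h; nocodazole added to trap cells exiting G2/M. Mitotic cells scored by phospho-histone H3 labeling and DNA content (propidium iodide) by flow cytometry.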

In order of rising Activity:
1. O=C1NC(=O)c2c1c1c3cc(O)ccc3[nH]c1n1nccc21  3.9%
2. O=C1NC(=O)c2c1c1c3ccccc3[nH]c1c1cccn21  9.6%
3. O=C1NC(=O)c2c1c1c3ccccc3[nH]c1n1nccc21  23.9%

System: MCF7
Experiment: Cytotoxicity against human MCF7 cells after 72 hrs by MTT assay
Type: functional, cell-based
Conditions: MCF7, 72 h

Going from `O=C1NC(=O)c2c1c1c3cc(O)ccc3[nH]c1c1cccn21` to `Cc1ccc2[nH]c3c(c4c(n5cccc35)C(=O)NC4=O)c2c1`, the IC50 falls from greater than 100 µM to 42 µM.

`COc1ccc2[nH]c3c(c4c(n5cccc35)C(=O)NC4=O)c2c1` and `O=C1NC(=O)c2c1c1c3ccccc3[nH]c1c1cccn21` are within 1.5-fold of each other in IC50: 35 µM for the first, 49 µM for the second.

`O=C1NC(=O)c2c1c1c3ccccc3[nH]c1n1nccc21` and `COc1ccc2[nH]c(-c3ccc[nH]3)c(C3CC(=O)NC3=O)c2c1` (stereo not drawn) are within 1.5-fold of each other in IC50: 25 µM for the first, 19 µM for the second.

Biological target: Glycogen synthase kinase-3 (Sus scrofa, UniProt B2LUN4+I6LNT8)
Experiment: Inhibition of porcine brain GSK3alpha/beta using GS1 as substrate
Conditions: not given

In order of falling IC50:
1. COc1ccc2[nH]c3c(c4c(n5cccc35)C(=O)NC4=O)c2c1  1.7 µM
2. Cc1ccc2[nH]c3c(c4c(n5cccc35)C(=O)NC4=O)c2c1  1.7 µM
3. O=C1NC(=O)c2c1c1c3ccccc3[nH]c1c1cccn21  0.57 µM
4. O=C1NC(=O)c2c1c1c3ccccc3[nH]c1n1nccc21  0.49 µM
5. O=C1NC(=O)c2c1c1c3cc(O)ccc3[nH]c1c1cccn21  0.42 µM
6. O=C1NC(=O)c2c1c1c3cc(O)ccc3[nH]c1n1nccc21  0.041 µM

System: PC-3
Experiment: Cytotoxicity against human PC3 cells after 72 hrs by MTT assay
Type: functional, cell-based
Conditions: PC-3, 72 h

Compared with `O=C1NC(=O)c2c1c1c3cc(O)ccc3[nH]c1n1nccc21`, `O=C1NC(=O)c2c1c1c3ccccc3[nH]c1n1nccc21` is 1.6-fold lower in IC50: 36 µM for the first, 22 µM for the second. The second is the more potent here.

Going from `O=C1NC(=O)c2c1c1c3cc(O)ccc3[nH]c1c1cccn21` to `Cc1ccc2[nH]c3c(c4c(n5cccc35)C(=O)NC4=O)c2c1`, the IC50 falls from greater than 100 µM to 75 µM.

`COc1ccc2[nH]c3c(c4c(n5cccc35)C(=O)NC4=O)c2c1` and `O=C1NC(=O)c2c1c1c3ccccc3[nH]c1c1cccn21` are within 1.5-fold of each other in IC50: 66 µM for the first, 50 µM for the second.

Compound `COc1ccc2[nH]c(-c3ccc[nH]3)c(C3CC(=O)NC3=O)c2c1` (stereo not drawn) has an IC50 of 6 µM.

Biological target: Dual specificity tyrosine-phosphorylation-regulated kinase 1A (Rattus norvegicus, UniProt Q63470)
Experiment: Inhibition of GST-fused rat recombinant DYRK1A expressed in Escherichia coli using Woodtide as substrate and [gamma-33P] after 30 mins by scintillation counting
Conditions: not given

Compared with `O=C1NC(=O)c2c1c1c3cc(O)ccc3[nH]c1n1nccc21`, `O=C1NC(=O)c2c1c1c3ccccc3[nH]c1n1nccc21` is 12-fold higher in IC50: 0.18 µM for the first, 2.1 µM for the second.

First: O=C1NC(=O)c2c1c1c3cc(O)ccc3[nH]c1c1cccn21
Second: Cc1ccc2[nH]c3c(c4c(n5cccc35)C(=O)NC4=O)c2c1
The IC50 of the first is 42-fold lower: 0.2 µM for the first, 8.3 µM for the second.

First: COc1ccc2[nH]c3c(c4c(n5cccc35)C(=O)NC4=O)c2c1
Second: O=C1NC(=O)c2c1c1c3ccccc3[nH]c1c1cccn21
The IC50 of the first is higher: greater than 10 µM for the first, 1.3 µM for the second.

System: not listed separately
Experiment: Inhibition of porcine brain CK1delta/epsilon using CKS peptide as substrate
Design: species or system Sus scrofa
Conditions: not given

Going from `O=C1NC(=O)c2c1c1c3cc(O)ccc3[nH]c1n1nccc21` to `O=C1NC(=O)c2c1c1c3ccccc3[nH]c1n1nccc21`, the IC50 rises from 0.16 µM to 3.2 µM (20-fold). The first is the more potent here.

Going from `O=C1NC(=O)c2c1c1c3cc(O)ccc3[nH]c1c1cccn21` to `Cc1ccc2[nH]c3c(c4c(n5cccc35)C(=O)NC4=O)c2c1`, the IC50 rises from 1.1 µM to greater than 10 µM.

First: COc1ccc2[nH]c3c(c4c(n5cccc35)C(=O)NC4=O)c2c1
Second: O=C1NC(=O)c2c1c1c3ccccc3[nH]c1c1cccn21
The IC50 of the first is higher: greater than 10 µM for the first, 10 µM for the second. The second is the more potent here.

System: not listed separately
Experiment: Cytotoxicity against human Hs683 cells after 72 hrs by MTT assay
Type: functional, cell-based
Conditions: Hs 683, 72 h

First: O=C1NC(=O)c2c1c1c3cc(O)ccc3[nH]c1n1nccc21
Second: O=C1NC(=O)c2c1c1c3ccccc3[nH]c1n1nccc21
The IC50 of the first is 7.7-fold higher: 23 µM for the first, 3 µM for the second. The second is the more potent here.

First: O=C1NC(=O)c2c1c1c3cc(O)ccc3[nH]c1c1cccn21
Second: Cc1ccc2[nH]c3c(c4c(n5cccc35)C(=O)NC4=O)c2c1
The IC50 of the first is higher: greater than 100 µM for the first, 45 µM for the second.

`COc1ccc2[nH]c3c(c4c(n5cccc35)C(=O)NC4=O)c2c1` and `O=C1NC(=O)c2c1c1c3ccccc3[nH]c1c1cccn21` are within 1.5-fold of each other in IC50: 58 µM for the first, 52 µM for the second.

Work on `COc1ccc2[nH]c(-c3ccc[nH]3)c(C3CC(=O)NC3=O)c2c1` (stereo not drawn) yielded an IC50 of 6 µM.

System: B16-F10
Experiment: Cytotoxicity against mouse B16F10 cells after 72 hrs by MTT assay
Type: functional, cell-based
Conditions: B16-F10, 72 h

In order of falling IC50:
1. O=C1NC(=O)c2c1c1c3cc(O)ccc3[nH]c1c1cccn21  93 µM
2. O=C1NC(=O)c2c1c1c3ccccc3[nH]c1n1nccc21  25 µM
3. COc1ccc2[nH]c3c(c4c(n5cccc35)C(=O)NC4=O)c2c1  22 µM
4. O=C1NC(=O)c2c1c1c3ccccc3[nH]c1c1cccn21  19 µM
5. Cc1ccc2[nH]c3c(c4c(n5cccc35)C(=O)NC4=O)c2c1  15 µM
6. O=C1NC(=O)c2c1c1c3cc(O)ccc3[nH]c1n1nccc21  7 µM
7. COc1ccc2[nH]c(-c3ccc[nH]3)c(C3CC(=O)NC3=O)c2c1 (stereo not drawn)  0.6 µM

System: A549
Experiment: Cytostatic activity against human A549 cells after 72 hrs by quantitative videomicroscopic analysis
Type: functional, cell-based
Conditions: not given

In the case of `O=C1NC(=O)c2c1c1c3ccccc3[nH]c1c1cccn21`, the Activity is reported as “Active”.

System: A549
Experiment: Cytotoxicity against human A549 cells after 72 hrs by MTT assay
Type: functional, cell-based
Conditions: A549, 72 h

Compared with `O=C1NC(=O)c2c1c1c3cc(O)ccc3[nH]c1n1nccc21`, `O=C1NC(=O)c2c1c1c3ccccc3[nH]c1n1nccc21` is 1.9-fold lower in IC50: 15 µM for the first, 8 µM for the second. The second is the more potent here.

First: O=C1NC(=O)c2c1c1c3cc(O)ccc3[nH]c1c1cccn21
Second: Cc1ccc2[nH]c3c(c4c(n5cccc35)C(=O)NC4=O)c2c1
The IC50 of the first is higher: greater than 100 µM for the first, 14 µM for the second. The second is the more potent here.

`COc1ccc2[nH]c3c(c4c(n5cccc35)C(=O)NC4=O)c2c1` and `O=C1NC(=O)c2c1c1c3ccccc3[nH]c1c1cccn21` are within 1.5-fold of each other in IC50: 26 µM for the first, 18 µM for the second.

`COc1ccc2[nH]c(-c3ccc[nH]3)c(C3CC(=O)NC3=O)c2c1` (stereo not drawn) gave an IC50 of 4 µM.

System: LoVo
Experiment: Cytotoxicity against human LoVo cells after 72 hrs by MTT assay
Type: functional, cell-based
Conditions: not given

In order of rising IC50:
1. O=C1NC(=O)c2c1c1c3ccccc3[nH]c1n1nccc21  0.4 µM
2. COc1ccc2[nH]c(-c3ccc[nH]3)c(C3CC(=O)NC3=O)c2c1 (stereo not drawn)  4 µM
3. O=C1NC(=O)c2c1c1c3cc(O)ccc3[nH]c1n1nccc21  7 µM
4. O=C1NC(=O)c2c1c1c3ccccc3[nH]c1c1cccn21  11 µM
5. COc1ccc2[nH]c3c(c4c(n5cccc35)C(=O)NC4=O)c2c1  39 µM
6. Cc1ccc2[nH]c3c(c4c(n5cccc35)C(=O)NC4=O)c2c1  52 µM
7. O=C1NC(=O)c2c1c1c3cc(O)ccc3[nH]c1c1cccn21  99 µM

Biological target: Dual specificity protein kinase CLK1 (Mus musculus, UniProt P22518)
Sequence (P22518 whole entry, the tested form may be a part): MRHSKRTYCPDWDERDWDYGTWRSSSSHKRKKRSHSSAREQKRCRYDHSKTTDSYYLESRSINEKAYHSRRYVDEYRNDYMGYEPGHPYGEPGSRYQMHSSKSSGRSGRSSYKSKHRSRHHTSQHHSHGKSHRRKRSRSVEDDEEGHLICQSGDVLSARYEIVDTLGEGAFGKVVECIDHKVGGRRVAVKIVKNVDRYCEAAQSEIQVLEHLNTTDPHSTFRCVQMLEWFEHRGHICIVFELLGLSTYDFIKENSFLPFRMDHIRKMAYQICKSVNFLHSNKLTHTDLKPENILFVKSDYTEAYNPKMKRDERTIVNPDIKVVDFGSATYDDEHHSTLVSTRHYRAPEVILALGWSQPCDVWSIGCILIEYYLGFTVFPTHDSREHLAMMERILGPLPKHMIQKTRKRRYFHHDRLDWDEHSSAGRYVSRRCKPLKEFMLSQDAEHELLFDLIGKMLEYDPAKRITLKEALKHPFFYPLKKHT
Experiment: Inhibition of GST-fused mouse recombinant CLK1 expressed in Escherichia coli using RS peptide as substrate
Conditions: not given
Method in brief: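 Blanks subtracted, activity as % of uninhibited maximum, DMSO dilution controls, IC50 from dose-response curves.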

In order of falling IC50:
1. COc1ccc2[nH]c3c(c4c(n5cccc35)C(=O)NC4=O)c2c1  10 µM
2. Cc1ccc2[nH]c3c(c4c(n5cccc35)C(=O)NC4=O)c2c1  1.5 µM
3. O=C1NC(=O)c2c1c1c3ccccc3[nH]c1c1cccn21  0.52 µM
4. O=C1NC(=O)c2c1c1c3ccccc3[nH]c1n1nccc21  0.3 µM
5. O=C1NC(=O)c2c1c1c3cc(O)ccc3[nH]c1c1cccn21  0.26 µM
6. O=C1NC(=O)c2c1c1c3cc(O)ccc3[nH]c1n1nccc21  0.09 µM

Biological target: Cyclin-dependent kinase 5/CDK5 activator 1 (Homo sapiens, UniProt Q00535)
Sequence (Q00535 whole entry): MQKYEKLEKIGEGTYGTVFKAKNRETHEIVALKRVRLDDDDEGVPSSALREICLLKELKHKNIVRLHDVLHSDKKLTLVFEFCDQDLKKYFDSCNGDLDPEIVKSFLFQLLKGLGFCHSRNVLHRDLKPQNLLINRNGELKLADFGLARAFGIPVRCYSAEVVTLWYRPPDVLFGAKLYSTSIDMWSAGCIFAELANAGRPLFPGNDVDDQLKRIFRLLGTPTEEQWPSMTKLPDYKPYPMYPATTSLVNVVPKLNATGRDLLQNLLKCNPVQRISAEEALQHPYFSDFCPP
Sequence (Q15078 whole entry, further chain): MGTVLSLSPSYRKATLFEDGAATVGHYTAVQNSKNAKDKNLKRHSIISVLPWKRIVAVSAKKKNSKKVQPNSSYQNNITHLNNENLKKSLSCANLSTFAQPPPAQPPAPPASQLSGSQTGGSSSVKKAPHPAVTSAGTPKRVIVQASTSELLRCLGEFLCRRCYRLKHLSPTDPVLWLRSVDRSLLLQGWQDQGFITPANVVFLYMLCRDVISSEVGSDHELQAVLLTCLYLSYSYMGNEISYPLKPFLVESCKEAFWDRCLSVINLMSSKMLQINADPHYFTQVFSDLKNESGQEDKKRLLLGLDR
Experiment: Inhibition of human recombinant CDK5/p25
Type: protein-complex assay
Conditions: not given
Method in brief: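 Human recombinant CDK5/p25 assayed in triplicate in buffer C with 1 mg/ml histone H1 at 30 °C, 15 µM ATP final. Activity as % of uninhibited control after blank subtraction; IC50 from dose-response curves.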

First: O=C1NC(=O)c2c1c1c3cc(O)ccc3[nH]c1n1nccc21
Second: O=C1NC(=O)c2c1c1c3ccccc3[nH]c1n1nccc21
The IC50 of the first is 7.8-fold lower: 0.51 µM for the first, 4 µM for the second.

Going from `O=C1NC(=O)c2c1c1c3cc(O)ccc3[nH]c1c1cccn21` to `Cc1ccc2[nH]c3c(c4c(n5cccc35)C(=O)NC4=O)c2c1`, the IC50 rises from 2.6 µM to 7.5 µM (2.9-fold).

Compared with `COc1ccc2[nH]c3c(c4c(n5cccc35)C(=O)NC4=O)c2c1`, `O=C1NC(=O)c2c1c1c3ccccc3[nH]c1c1cccn21` is lower in IC50: greater than 10 µM for the first, 2.1 µM for the second. The second is the more potent here.

System: not listed separately
Experiment: Cytotoxicity against p53-mutant human U373 cells after 72 hrs by MTT assay
Type: functional, cell-based, U-373MG ATCC
Conditions: U373 MG

Compared with `O=C1NC(=O)c2c1c1c3cc(O)ccc3[nH]c1n1nccc21`, `O=C1NC(=O)c2c1c1c3ccccc3[nH]c1n1nccc21` is 40-fold lower in IC50: 8 µM for the first, 0.2 µM for the second.

Compared with `O=C1NC(=O)c2c1c1c3cc(O)ccc3[nH]c1c1cccn21`, `Cc1ccc2[nH]c3c(c4c(n5cccc35)C(=O)NC4=O)c2c1` is lower in IC50: greater than 100 µM for the first, 22 µM for the second.

`COc1ccc2[nH]c3c(c4c(n5cccc35)C(=O)NC4=O)c2c1` and `O=C1NC(=O)c2c1c1c3ccccc3[nH]c1c1cccn21` are within 1.5-fold of each other in IC50: 26 µM for the first, 33 µM for the second.

`COc1ccc2[nH]c(-c3ccc[nH]3)c(C3CC(=O)NC3=O)c2c1` (stereo not drawn) gave an IC50 of 15 µM.
